Assay results published in the RNAGym collection of RNA variant scans (doi:10.1002/anie.201605470).

B1: Osa-1-4 twister ribozyme (parent)
chain: CCGCCUAACACUGCCAAUGCCGGUCCCAAGCCCGGAUAAAAGUGGAGGGGGCGG

Variants of: B1
Assay: self-cleavage, relative activity (ratio to wild type); higher = more cleavage; co-transcriptional
In short: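 For each read, cleavage status was taken from whether upstream sequence was present. The reads came from an Oryza sativa twister ribozyme of 54 nucleotides, whose DNA template was synthesised with 97 % wild-type base and 1 % of each other base at the 48 positions downstream of the cleavage site. The template was transcribed in vitro at 37 °C for 2 h with co-transcriptional self-cleavage, and the RNA was reverse-transcribed using a template-switching oligonucleotide, PCR-amplified and deep-sequenced. Relative activity is the fraction cleaved normalised to wild type.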

Variant | self-cleavage
A29U G45U | 0.03
A29U G45A | 0.03
A29U G45C | 0.03
G30C U24A | 0.03
G30C U24G | 0.01
G30C U24C | 0.04
A29U U18A | 0.12
A29U U18C | 0.13
A29U U18G | 0.25
A29U A36G | 0.24
A29U A36U | 0.17
A29U A36C | 0.03
A29U C15U | 0.07
A29U C15A | 0.04
A29U C15G | 0.09
G30U | 0.04
G30C | 0.04
G30A | 0.04
G30C U12A | 0.06
G30C U12G | 0.1
G30C U12C | 0.03
A29U C32A | 0.04
A29U C32G | 0.03
A29U C32U | 0.03

Variant | self-cleavage
G30C G48U | 0.02
G30C G48C | 0.02
G30C G48A | 0.02
A29U C14U | 0.05
A29U C14G | 0.04
A29U C14A | 0.03
A29G G22U | 0.06
A29G G22A | 0.11
A29G G22C | 0.12
G30A G49A | 0.02
G30A G49U | 0.03
G30A G49C | 0.02
A29U C52A | 0.08
A29U C52U | 0.19
A29U C52G | 0.12
G30A U43C | 0.02
G30A U43A | 0.04
G30A U43G | 0.04
A29U U24A | 0.32
A29U U24G | 0.01
A29U U24C | 0.06
G30U G44A | 0.04
G30U G44U | 0.05
G30U G44C | 0.04

Variant | self-cleavage
G30U U12A | 0.03
A29U G35C | 0.04
A29U G35A | 0.11
A29U G35U | 0.09
A29U G50A | 0.13
A29U G50C | 0.04
A29U G50U | 0.09
A29U G48C | 0.03
A29U G48U | 0.03
A29U G48A | 0.03
G30C G42U | 0.02
G30C G42C | 0.04
G30C G42A | 0.04
G30C U18C | 0.05
G30C U18A | 0.05
G30C U18G | 0.06
A29U G34U | 0.05
A29U G34A | 0.07
A29U G34C | 0.05
A29U A41U | 0.2
A29U A41C | 0.13
A29U A41G | 0.06
A29U | 0.21
A29G G45U | 0.04

Variant | self-cleavage
A29G G45A | 0.05
A29G G45C | 0.03
A29G G35C | 0.05
A29G G35U | 0.16
A29G G35A | 0.24
A29G U18A | 0.23
A29G U18C | 0.23
A29G U18G | 0.34
A29U G51C | 0.05
A29U G51A | 0.06
A29U G51U | 0.04
A29U C11G | 0.04
A29U C11U | 0.08
A29U C11A | 0.05
A29G U37C | 0.28
A29G U37G | 0.44
A29G U37A | 0.32
G30C G50U | 0.05
G30C G50A | 0.04
G30C G50C | 0.05
A29U A40U | 0.06
A29U A40G | 0.08
A29U A40C | 0.03
G30C G34U | 0.04

Variant | self-cleavage
G30C G34A | 0.07
G30C G34C | 0.04
G30U G47C | 0.01
G30U G47A | 0.03
G30U G47U | 0.03
A29U G22A | 0.12
A29U G22U | 0.08
A29U G22C | 0.04
A29U G42U | 0.03
A29U G42A | 0.06
A29U G42C | 0.04
G30A U18C | 0.04
G30A U18G | 0.06
G30A U18A | 0.07
G30A U37A | 0.03
G30A U37G | 0.05
G30A U37C | 0.03
G30A G50A | 0.04
G30A G50U | 0.04
G30A G50C | 0.04
A29U G23U | 0.03
A29U G23C | 0.03
A29U G23A | 0.08
A29U A46C | 0.02

Variant | self-cleavage
A29U A46G | 0.04
A29U A46U | 0.04
A29U U43G | 0.08
A29U U43A | 0.06
A29U U43C | 0.06
G30U G50A | 0.03
G30U G50U | 0.05
G30U G50C | 0.05
G30U G34A | 0.04
G30U G34C | 0.05
G30U G34U | 0.04
G30A U24C | 0.03
G30A U24G | 0.01
G30A U24A | 0.03
G30U G53C | 0.03
G30U G53A | 0.04
G30U G53U | 0.04
G30A G44C | 0.04
G30A G44U | 0.04
G30A G44A | 0.04
G30U G45C | 0.02
G30U G45A | 0.03
G30U G45U | 0.02
G30C G44A | 0.03

Variant | self-cleavage
G30C G44C | 0.04
G30C G44U | 0.04
A29U C21A | 0.05
A29U C21G | 0.04
A29U C21U | 0.15
A29U G54U | 0.27
A29U G54A | 0.09
A29U G54C | 0.06
G30U G51C | 0.03
G30U G51A | 0.05
G30U G51U | 0.03
A29U A7C | 0.02
A29U A7G | 0.06
A29U A7U | 0.05
G30U G35U | 0.04
G30U G35C | 0.03
G30U G35A | 0.04
A29G G53U | 0.07
A29G G53A | 0.07
A29G G53C | 0.06
A29G G34U | 0.05
A29G G34A | 0.13
A29G G34C | 0.06
G30C G53U | 0.04

Variant | self-cleavage
G30C G53A | 0.04
G30C G53C | 0.02
A29U G47U | 0.03
A29U G47C | 0.03
A29U G47A | 0.03
G30A G35C | 0.03
G30A G35A | 0.05
G30A G35U | 0.04
G30U G49U | 0.03
G30U G49C | 0.02
G30U G49A | 0.02
A29G G50C | 0.08
A29G G50A | 0.27
A29G G50U | 0.17
A29U G13U | 0.02
A29U G13A | 0.04
A29U G13C | 0.01
A29U C31A | 0.02
A29U C31U | 0.06
A29U C31G | 0.03
G30C G49A | 0.02
G30C G49C | 0.02
G30C G49U | 0.02
A29U C26G | 0.05

Variant | self-cleavage
A29U C26U | 0.07
A29U C26A | 0.03
G30A G45U | 0.02
G30A G45A | 0.03
G30A G45C | 0.02
A29G G54U | 0.37
A29G G54C | 0.08
A29G G54A | 0.15
A29U G44C | 0.12
A29U G44A | 0.06
A29U G44U | 0.07
G30C U43G | 0.05
G30C U43C | 0.04
G30C U43A | 0.05
G30C G51C | 0.03
G30C G51U | 0.03
G30C G51A | 0.05
A29U U37G | 0.23
A29U U37A | 0.16
A29U U37C | 0.14
A29U C25G | 0.05
A29U C25U | 0.1
A29U C25A | 0.03
G30A G42U | 0.02

Variant | self-cleavage
G30A G42A | 0.04
G30A G42C | 0.03
G30A U12A | 0.03
G30A U12G | 0.02
G30A U12C | 0.03
G30U G54U | 0.05
G30U G54C | 0.03
G30U G54A | 0.03
G30A G47A | 0.03
G30A G47U | 0.02
G30A G47C | 0.02
A29U A39C | 0.05
A29U A39G | 0.07
A29U A39U | 0.07
G30C G47C | 0.02
G30C G47A | 0.03
G30C G47U | 0.03
A29G G42U | 0.04
A29G G42C | 0.06
A29G G42A | 0.06
A29U C27G | 0.05
A29U C27U | 0.08
A29U C27A | 0.03
A29G G48C | 0.04

Variant | self-cleavage
A29G G48A | 0.04
A29G G48U | 0.03
G30A G51A | 0.04
G30A G51C | 0.02
G30A G51U | 0.04
G30U G42U | 0.02
G30U G42C | 0.03
G30U G42A | 0.04
G30A G53U | 0.04
G30A G53C | 0.03
G30A G53A | 0.03
A29G G19C | 0.06
A29G G19U | 0.07
A29U G19A | 0.05
A29U G19U | 0.05
A29U G19C | 0.03
G30U G48A | 0.02
G30U G48U | 0.02
G30U G48C | 0.02
G30C G54C | 0.04
G30C G54U | 0.05
G30C G54A | 0.05
A29U A8C | 0.04
A29U A8G | 0.11

Variant | self-cleavage
A29U A8U | 0.05
A29U G49A | 0.03
A29U G49C | 0.04
A29U G49U | 0.02
A29G G47U | 0.03
A29G G47C | 0.03
A29G G47A | 0.05
A29U G30A | 0.03
A29U G30U | 0.03
A29U G30C | 0.02
G30C G45A | 0.03
G30C G45C | 0.02
G30C G45U | 0.02
A29G G44U | 0.08
A29G G44A | 0.07
A29G G44C | 0.16
A29U A38G | 0.09
A29U A38U | 0.09
A29U A38C | 0.08
G30C G35C | 0.04
G30C G35A | 0.05
G30C G35U | 0.04
A29U C9G | 0.07
A29U C9U | 0.05

Variant | self-cleavage
A29U C9A | 0.03
A29G U12G | 0.04
A29G U12C | 0.08
A29G U12A | 0.1
A29G G30U | 0.04
A29G G30A | 0.05
A29G G30C | 0.03
A29G U24C | 0.08
A29G U24A | 0.07
A29G U24G | 0.02
A29U C33G | 0.04
A29U C33A | 0.04
A29U C33U | 0.08
G30C U37A | 0.03
G30C U37G | 0.05
G30C U37C | 0.04
A29G G23C | 0.04
A29G G23U | 0.05
A29G G23A | 0.07
A29G G49A | 0.05
A29G G49C | 0.04
A29G G49U | 0.04
G30A G54C | 0.04
G30A G54U | 0.06

Variant | self-cleavage
G30A G54A | 0.05
G30A G48U | 0.01
G30A G48C | 0.02
G30A G48A | 0.01
A29G G51A | 0.1
A29G G51C | 0.05
A29G G51U | 0.06
A29U G53A | 0.07
A29U G53C | 0.04
A29U G53U | 0.06
A29U U12G | 0.04
A29U U12A | 0.08
A29U U12C | 0.05
A29U C20G | 0.03
A29U C20U | 0.21
A29U C20A | 0.12
A29G U43G | 0.06
A29G U43A | 0.07
A29G U43C | 0.08
G30A G34U | 0.04
G30A G34A | 0.11
G30A G34C | 0.05
